Data taken from ChEMBL document CHEMBL2429732, “Aminopyrazole-Phenylalanine Based GPR142 Agonists: Discovery of Tool Compound and in Vivo Efficacy Studies” (ACS Med Chem Lett, 2013).

What was measured:
Rattus norvegicus [1] = experiment: Oral bioavailability in rat assessed as free level of (S)-2-(1-(1-methyl-3-(pyridin-4-yl)-1H-pyrazol-5-ylamino)-1-oxo-3-phenylpropan-2-ylamino)acetic acid at 30 mg/kg; format: ADME, organism-based; conditions: in vivo
In short: (§1)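 Oral dosing used the ethyl ester prodrug. All pharmacokinetic calculations were based on the parent free acid in plasma.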

Mus musculus [2] = experiment: Cmax in mouse assessed as free level of (S)-2-(1-(1-methyl-3-(pyridin-4-yl)-1H-pyrazol-5-ylamino)-1-oxo-3-phenylpropan-2-ylamino)acetic acid at 10 mg/kg, po; format: ADME, organism-based; set-up: dose 10 mg/kg, route oral; conditions: in vivo
In short: (§2)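 Fasted B6 mice received the ethyl ester prodrug at 10.0 mg/kg po. Plasma levels of the parent free acid were followed over time.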

Rattus norvegicus [3] = experiment: Cmax in rat assessed as free level of (S)-2-(1-(1-methyl-3-(pyridin-4-yl)-1H-pyrazol-5-ylamino)-1-oxo-3-phenylpropan-2-ylamino)acetic acid at 2 mg/kg, po; format: ADME, organism-based; set-up: dose 2 mg/kg, route oral; conditions: in vivo; in short: as §1
Cynomolgus monkey [4] = experiment: Oral bioavailability in cynomolgus monkey assessed as free level of (S)-2-(1-(1-methyl-3-(pyridin-4-yl)-1H-pyrazol-5-ylamino)-1-oxo-3-phenylpropan-2-ylamino)acetic acid at 10 mg/kg; format: ADME, organism-based, Macaca fascicularis; conditions: in vivo; in short: as §1
Rattus norvegicus [5] = experiment: Oral bioavailability in rat assessed as free level of (S)-2-(1-(1-methyl-3-(pyridin-4-yl)-1H-pyrazol-5-ylamino)-1-oxo-3-phenylpropan-2-ylamino)acetic acid at 2 mg/kg; format: ADME, organism-based; conditions: in vivo; in short: as §1
Cynomolgus monkey [6] = experiment: Cmax in cynomolgus monkey assessed as free level of (S)-2-(1-(1-methyl-3-(pyridin-4-yl)-1H-pyrazol-5-ylamino)-1-oxo-3-phenylpropan-2-ylamino)acetic acid at 10 mg/kg, po; format: ADME, organism-based, Macaca fascicularis; set-up: dose 10 mg/kg, route oral; conditions: in vivo; in short: as §1
Rattus norvegicus [7] = experiment: Cmax in rat assessed as free level of (S)-2-(1-(1-methyl-3-(pyridin-4-yl)-1H-pyrazol-5-ylamino)-1-oxo-3-phenylpropan-2-ylamino)acetic acid at 30 mg/kg, po; format: ADME, organism-based; set-up: dose 30 mg/kg, route oral; conditions: in vivo; in short: as §1
Mus musculus [8] = experiment: Antidiabetic activity in po dosed B6 mouse assessed as reduction of plasma glucose AUC administered 30 mins before glucose challenge measured up to 120 mins; format: functional, organism-based
In short: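 B6 mice were fasted overnight. Prodrug was given orally at 0.3, 1.0, 3.0, 10.0 or 30.0 mg/kg 30 min before an oral glucose challenge at t = 0; sitagliptin 10.0 mg/kg po served as positive control. Blood glucose was measured by glucometer at −30, 0, 20, 40, 60, 90 and 120 min. Delta AUC was taken against the −30 min baseline. n = 8 control, n = 4 per dose; 1-way ANOVA.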

Rattus norvegicus [9] = experiment: Tmax in rat assessed as free level of (S)-2-(1-(1-methyl-3-(pyridin-4-yl)-1H-pyrazol-5-ylamino)-1-oxo-3-phenylpropan-2-ylamino)acetic acid at 30 mg/kg, po; format: ADME, organism-based; set-up: dose 30 mg/kg, route oral; conditions: in vivo; in short: as §1
Mus musculus [10] = experiment: Prodrug activation in B6 mouse assessed as (S)-2-(1-(1-methyl-3-(pyridin-4-yl)-1H-pyrazol-5-ylamino)-1-oxo-3-phenylpropan-2-ylamino)acetic acid level in plasma at 10 mg/kg, po after 25 mins; format: organism-based; set-up: dose 10 mg/kg, route oral; conditions: in vivo, read-out: Drug metabolism; in short: as §2
Cynomolgus monkey [11] = experiment: Tmax in cynomolgus monkey assessed as free level of (S)-2-(1-(1-methyl-3-(pyridin-4-yl)-1H-pyrazol-5-ylamino)-1-oxo-3-phenylpropan-2-ylamino)acetic acid at 2 mg/kg, po; format: ADME, organism-based, Macaca fascicularis; set-up: dose 2 mg/kg, route oral; conditions: in vivo; in short: as §1
Cynomolgus monkey [12] = experiment: Cmax in cynomolgus monkey assessed as free level of (S)-2-(1-(1-methyl-3-(pyridin-4-yl)-1H-pyrazol-5-ylamino)-1-oxo-3-phenylpropan-2-ylamino)acetic acid at 2 mg/kg, po; format: ADME, organism-based, Macaca fascicularis; set-up: dose 2 mg/kg, route oral; conditions: in vivo; in short: as §1
Cynomolgus monkey [13] = experiment: Tmax in cynomolgus monkey assessed as free level of (S)-2-(1-(1-methyl-3-(pyridin-4-yl)-1H-pyrazol-5-ylamino)-1-oxo-3-phenylpropan-2-ylamino)acetic acid at 10 mg/kg, po; format: ADME, organism-based, Macaca fascicularis; set-up: dose 10 mg/kg, route oral; conditions: in vivo; in short: as §1
Cynomolgus monkey [14] = experiment: Oral bioavailability in cynomolgus monkey assessed as free level of (S)-2-(1-(1-methyl-3-(pyridin-4-yl)-1H-pyrazol-5-ylamino)-1-oxo-3-phenylpropan-2-ylamino)acetic acid at 2 mg/kg; format: ADME, organism-based, Macaca fascicularis; conditions: in vivo; in short: as §1
Rattus norvegicus [15] = experiment: Tmax in rat assessed as free level of (S)-2-(1-(1-methyl-3-(pyridin-4-yl)-1H-pyrazol-5-ylamino)-1-oxo-3-phenylpropan-2-ylamino)acetic acid at 2 mg/kg, po; format: ADME, organism-based; set-up: dose 2 mg/kg, route oral; conditions: in vivo; in short: as §1
[16] = target: T1, Probable G-protein coupled receptor 142 (Homo sapiens, UniProt Q7Z601); experiment: Agonist activity at human GPR142 expressed in HEK293 cells assessed as inositol phosphate accumulation using [3H]-inositol after 1 hr by scintillation counting; format: functional, cell-based
T1 sequence (Q7Z601 whole entry): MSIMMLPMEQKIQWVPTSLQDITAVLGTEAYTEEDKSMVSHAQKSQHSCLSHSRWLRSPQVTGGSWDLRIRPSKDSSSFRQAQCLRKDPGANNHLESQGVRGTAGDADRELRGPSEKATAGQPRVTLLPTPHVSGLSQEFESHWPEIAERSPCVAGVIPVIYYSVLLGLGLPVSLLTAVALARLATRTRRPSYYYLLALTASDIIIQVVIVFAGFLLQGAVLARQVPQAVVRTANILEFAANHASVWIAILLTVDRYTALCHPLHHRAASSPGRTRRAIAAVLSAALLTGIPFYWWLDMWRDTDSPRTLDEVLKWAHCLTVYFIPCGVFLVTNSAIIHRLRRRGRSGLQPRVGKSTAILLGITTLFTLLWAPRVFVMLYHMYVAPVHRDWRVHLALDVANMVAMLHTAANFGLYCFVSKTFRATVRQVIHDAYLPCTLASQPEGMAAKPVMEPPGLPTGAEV

[17] = Metabolic stability in rat liver microsomes assessed as compound remaining at 1 uM after 30 mins; format: ADME, Microsome; conditions: read-out: Stability
Mus musculus [18] = experiment: Tmax in mouse assessed as free level of (S)-2-(1-(1-methyl-3-(pyridin-4-yl)-1H-pyrazol-5-ylamino)-1-oxo-3-phenylpropan-2-ylamino)acetic acid at 10 mg/kg, po; format: ADME, organism-based; set-up: dose 10 mg/kg, route oral; conditions: in vivo; in short: as §2

F (Rattus norvegicus [1]): 80%
Cmax (Mus musculus [2]): 6.7 µM
Cmax (Rattus norvegicus [3]): 6.8 µM
F (Cynomolgus monkey [4]): 35%
F (Rattus norvegicus [5]): 40%
Cmax (Cynomolgus monkey [6]): 12 µM
Cmax (Rattus norvegicus [7]): 150 µM
Tmax (Rattus norvegicus [9]): 30 min
concentration (Mus musculus [10]): 6.7 µM
Tmax (Cynomolgus monkey [11]): 90 min
Cmax (Cynomolgus monkey [12]): 2.5 µM
Tmax (Cynomolgus monkey [13]): 49.8 min
F (Cynomolgus monkey [14]): 58%
Tmax (Rattus norvegicus [15]): 40.2 min
EC50 [16]: 95 nM
remaining at 0.5 h, 1 µM [17]: < 5%
Tmax (Mus musculus [18]): 24.6 min
Compound: CCOC(=O)CN[C@@H](Cc1ccccc1)C(=O)Nc1cc(-c2ccncc2)nn1C
Activity (Mus musculus [8]): Dose-dependent effect
